Reference: ChEMBL document CHEMBL2396573, “Synthesis and evaluation of 8-amino-[1,2,4]triazolo[4,3-a]pyridin-3(2H)-one derivatives as glycogen synthase kinase-3 (GSK-3) inhibitors” (Bioorg Med Chem Lett, 2013)

Key:
[1] = target: Glycogen synthase kinase-3 (Homo sapiens, UniProt P49840+P49841); assay: Inhibition of recombinant human GSK3 using YRRAAVPPSPSLSRHSSPHQ(pS)EDEEE as substrate preincubated for 10 mins followed by [33P-gamma]-ATP addition measured after 30 mins by liquid scintillation counting analysis; type: protein assay
Summary of the method: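 Reaction started with 1 µM ATP […] 33P-γ-ATP, run 30 min at 30 °C, and stopped with 3% phosphoric acid. Product captured on P81 paper and read by scintillation counting. IC50 is the mean of triplicates.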

[2] = Inhibition of GSK3 in rat […] cells assessed as reduction in glucose production after overnight incubation by fluorescence assay; type: cell-based
Summary of the method: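 Rat hepatoma H4IIE cells grown in DMEM + 10% FBS, 2 mM L-glutamine and penicillin–streptomycin at 37 °C, 5% CO2, and passaged at 75% confluence. Plated at 100,000 cells/well, attached ~3 h, then PBS-washed and held overnight in glucose- and serum-free DMEM with 20 mM lactate and 2 mM pyruvate. Compounds, diluted in this medium, added overnight. Glucose in medium read with Amplex Red/glucose oxidase (30 min, dark; ex 560/em 615 nm); mean of triplicates.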

[3] = target: Mitogen-activated protein kinase 13 (Homo sapiens) (UniProt O15264); assay: Inhibition of human SAPK4 at 10 uM relative to control
Sequence of Mitogen-activated protein kinase 13 (Homo sapiens) (O15264 whole entry): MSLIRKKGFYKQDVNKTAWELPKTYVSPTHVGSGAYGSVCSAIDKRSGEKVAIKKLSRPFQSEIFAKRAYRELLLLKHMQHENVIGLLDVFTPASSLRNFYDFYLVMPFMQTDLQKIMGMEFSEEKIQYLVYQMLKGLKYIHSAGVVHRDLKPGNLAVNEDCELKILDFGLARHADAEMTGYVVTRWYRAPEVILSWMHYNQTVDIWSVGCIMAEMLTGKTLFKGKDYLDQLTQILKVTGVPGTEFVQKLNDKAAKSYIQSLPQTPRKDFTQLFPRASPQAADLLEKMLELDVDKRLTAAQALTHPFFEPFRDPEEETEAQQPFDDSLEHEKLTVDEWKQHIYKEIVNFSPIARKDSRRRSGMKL

[4] = target: Serine/threonine-protein kinase Sgk1 (Homo sapiens) (UniProt O00141); assay: Inhibition of human SGK at 10 uM relative to control
Sequence of Serine/threonine-protein kinase Sgk1 (Homo sapiens) (O00141 whole entry): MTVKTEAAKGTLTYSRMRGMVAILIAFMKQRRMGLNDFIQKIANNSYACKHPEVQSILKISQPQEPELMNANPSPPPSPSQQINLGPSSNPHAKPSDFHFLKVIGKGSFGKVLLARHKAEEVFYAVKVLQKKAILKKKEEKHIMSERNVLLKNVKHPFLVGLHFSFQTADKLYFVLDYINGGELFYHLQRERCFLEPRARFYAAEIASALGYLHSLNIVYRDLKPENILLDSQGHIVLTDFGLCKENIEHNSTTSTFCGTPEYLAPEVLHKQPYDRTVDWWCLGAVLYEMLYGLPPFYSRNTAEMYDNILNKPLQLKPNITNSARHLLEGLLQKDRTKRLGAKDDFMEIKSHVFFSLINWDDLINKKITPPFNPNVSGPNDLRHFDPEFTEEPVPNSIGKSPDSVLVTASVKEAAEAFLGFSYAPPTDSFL

[5] = target: Mitogen-activated protein kinase 12 (Homo sapiens) (UniProt P53778); assay: Inhibition of human SAPK3 at 10 uM relative to control
[6] = target: Mitogen-activated protein kinase 11 (Homo sapiens) (UniProt Q15759); assay: Inhibition of human SAPK2B at 10 uM relative to control
[7] = target: Mitogen-activated protein kinase 14 (Homo sapiens) (UniProt Q16539); assay: Inhibition of human SAPK2A at 10 uM relative to control
Sequence of Mitogen-activated protein kinase 14 (Homo sapiens) (Q16539 whole entry): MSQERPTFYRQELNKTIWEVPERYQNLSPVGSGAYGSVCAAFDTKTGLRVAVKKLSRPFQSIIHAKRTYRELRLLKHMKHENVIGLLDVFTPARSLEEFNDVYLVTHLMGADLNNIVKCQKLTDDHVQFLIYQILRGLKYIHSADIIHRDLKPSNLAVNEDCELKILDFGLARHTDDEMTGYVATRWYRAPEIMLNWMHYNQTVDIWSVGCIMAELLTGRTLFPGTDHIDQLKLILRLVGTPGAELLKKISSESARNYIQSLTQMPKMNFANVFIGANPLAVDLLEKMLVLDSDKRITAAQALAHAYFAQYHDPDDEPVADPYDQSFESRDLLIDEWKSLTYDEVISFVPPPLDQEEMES

[8] = target: Ribosomal protein S6 kinase alpha-3 (Homo sapiens) (UniProt P51812); assay: Inhibition of human RSK2 at 10 uM relative to control
[9] = target: Rho-associated protein kinase 2 (Homo sapiens) (UniProt O75116); assay: Inhibition of human ROCK-2 at 10 uM relative to control
[10] = target: MAP kinase-activated protein kinase 5 (Homo sapiens) (UniProt Q8IW41); assay: Inhibition of human PRAK at 10 uM relative to control
Sequence of MAP kinase-activated protein kinase 5 (Homo sapiens) (Q8IW41 whole entry): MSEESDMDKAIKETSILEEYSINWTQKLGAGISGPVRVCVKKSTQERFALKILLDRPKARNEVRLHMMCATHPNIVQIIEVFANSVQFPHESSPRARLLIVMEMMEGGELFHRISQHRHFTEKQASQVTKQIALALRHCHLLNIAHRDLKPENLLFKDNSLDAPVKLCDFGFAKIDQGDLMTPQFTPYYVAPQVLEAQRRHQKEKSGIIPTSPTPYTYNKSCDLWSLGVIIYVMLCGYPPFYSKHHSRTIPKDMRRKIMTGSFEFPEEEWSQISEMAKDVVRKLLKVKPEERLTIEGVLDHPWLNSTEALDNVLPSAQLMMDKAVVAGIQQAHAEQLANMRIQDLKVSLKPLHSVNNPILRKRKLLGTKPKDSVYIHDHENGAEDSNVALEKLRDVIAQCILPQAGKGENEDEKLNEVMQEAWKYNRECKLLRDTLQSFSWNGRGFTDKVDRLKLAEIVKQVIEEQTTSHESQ

[11] = target: Protein kinase C alpha type (Homo sapiens) (UniProt P17252); assay: Inhibition of human PKCalpha at 10 uM relative to control
[12] = target: RAC-alpha serine/threonine-protein kinase (Homo sapiens) (UniProt P31749); assay: Inhibition of human PKBalpha at 10 uM relative to control
Sequence of RAC-alpha serine/threonine-protein kinase (Homo sapiens) (P31749 whole entry, canonical isoform): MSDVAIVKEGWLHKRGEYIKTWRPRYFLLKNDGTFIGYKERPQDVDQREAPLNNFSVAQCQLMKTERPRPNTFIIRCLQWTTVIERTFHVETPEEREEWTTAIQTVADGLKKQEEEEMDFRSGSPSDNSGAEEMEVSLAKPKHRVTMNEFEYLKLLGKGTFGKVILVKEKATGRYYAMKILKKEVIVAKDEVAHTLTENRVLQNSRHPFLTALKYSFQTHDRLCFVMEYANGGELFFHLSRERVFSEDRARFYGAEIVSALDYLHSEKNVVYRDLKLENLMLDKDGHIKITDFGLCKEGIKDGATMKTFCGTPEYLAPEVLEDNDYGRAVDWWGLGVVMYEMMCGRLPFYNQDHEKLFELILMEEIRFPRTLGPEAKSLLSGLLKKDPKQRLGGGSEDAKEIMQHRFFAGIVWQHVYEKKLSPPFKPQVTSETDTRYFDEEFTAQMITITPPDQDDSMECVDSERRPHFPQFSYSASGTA

[13] = target: Phosphorylase b kinase gamma catalytic chain, liver/testis isoform (Homo sapiens) (UniProt P15735); assay: Inhibition of human PhKgamma2 at 10 uM relative to control
Homo sapiens = species on record: Homo sapiens; assay: Inhibition of human PKA at 10 uM relative to control
[14] = target: Ribosomal protein S6 kinase beta-1 (Homo sapiens) (UniProt P23443); assay: Inhibition of human p70S6K at 10 uM relative to control
Sequence of Ribosomal protein S6 kinase beta-1 (Homo sapiens) (P23443 whole entry, looked up): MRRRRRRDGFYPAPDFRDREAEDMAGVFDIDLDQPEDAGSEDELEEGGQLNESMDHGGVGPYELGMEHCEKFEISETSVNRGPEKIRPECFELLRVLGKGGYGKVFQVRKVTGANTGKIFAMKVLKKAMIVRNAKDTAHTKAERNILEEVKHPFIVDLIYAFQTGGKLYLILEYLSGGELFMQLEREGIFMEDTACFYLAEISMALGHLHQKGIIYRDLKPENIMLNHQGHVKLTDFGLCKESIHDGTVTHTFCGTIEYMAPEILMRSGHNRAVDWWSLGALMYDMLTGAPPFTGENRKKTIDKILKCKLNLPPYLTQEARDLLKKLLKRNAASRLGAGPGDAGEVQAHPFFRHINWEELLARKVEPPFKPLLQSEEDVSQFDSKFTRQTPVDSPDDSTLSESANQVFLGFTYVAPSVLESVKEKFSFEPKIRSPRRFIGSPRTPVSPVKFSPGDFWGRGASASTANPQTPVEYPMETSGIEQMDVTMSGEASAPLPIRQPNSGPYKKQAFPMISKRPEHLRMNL

[15] = target: Ribosomal protein S6 kinase alpha-5 (Homo sapiens) (UniProt O75582); assay: Inhibition of human MSK1 at 10 uM relative to control
[16] = target: MAP kinase-activated protein kinase 2 (Homo sapiens) (UniProt P49137); assay: Inhibition of human MAPKAP-K2 at 10 uM relative to control
[17] = target: Dual specificity mitogen-activated protein kinase kinase 1 (Homo sapiens) (UniProt Q02750); assay: Inhibition of human MEK1 at 10 uM relative to control
Sequence of Dual specificity mitogen-activated protein kinase kinase 1 (Homo sapiens) (Q02750 whole entry): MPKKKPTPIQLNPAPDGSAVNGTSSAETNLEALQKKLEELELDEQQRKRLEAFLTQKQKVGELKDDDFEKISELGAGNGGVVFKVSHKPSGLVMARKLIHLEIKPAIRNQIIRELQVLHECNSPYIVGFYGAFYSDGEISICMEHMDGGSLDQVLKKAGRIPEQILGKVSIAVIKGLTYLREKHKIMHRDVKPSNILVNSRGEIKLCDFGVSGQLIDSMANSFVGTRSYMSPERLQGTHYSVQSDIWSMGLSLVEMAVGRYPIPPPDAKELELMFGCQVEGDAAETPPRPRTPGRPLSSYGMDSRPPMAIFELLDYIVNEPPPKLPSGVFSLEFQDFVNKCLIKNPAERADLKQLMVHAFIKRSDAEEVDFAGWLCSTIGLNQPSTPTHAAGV

[18] = target: Mitogen-activated protein kinase 1 (Homo sapiens) (UniProt P28482); assay: Inhibition of human MAPK1 at 10 uM relative to control
Sequence of Mitogen-activated protein kinase 1 (Homo sapiens) (P28482 whole entry): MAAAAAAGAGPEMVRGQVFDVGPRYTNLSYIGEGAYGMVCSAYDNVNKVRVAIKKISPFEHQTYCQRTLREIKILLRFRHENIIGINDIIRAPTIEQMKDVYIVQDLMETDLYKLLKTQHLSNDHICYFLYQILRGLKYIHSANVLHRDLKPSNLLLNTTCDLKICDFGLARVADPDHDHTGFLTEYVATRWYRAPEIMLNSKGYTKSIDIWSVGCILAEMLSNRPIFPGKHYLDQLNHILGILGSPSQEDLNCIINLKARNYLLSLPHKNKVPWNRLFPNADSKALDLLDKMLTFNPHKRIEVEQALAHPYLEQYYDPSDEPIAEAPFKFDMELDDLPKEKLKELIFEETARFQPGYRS

[19] = target: Tyrosine-protein kinase Lck (Homo sapiens) (UniProt P06239); assay: Inhibition of human LCK at 10 uM relative to control
[20] = target: Glycogen synthase kinase-3 beta (Homo sapiens) (UniProt P49841); assay: Inhibition of human GSK3beta at 10 uM relative to control
Sequence of Glycogen synthase kinase-3 beta (Homo sapiens) (P49841 whole entry, looked up): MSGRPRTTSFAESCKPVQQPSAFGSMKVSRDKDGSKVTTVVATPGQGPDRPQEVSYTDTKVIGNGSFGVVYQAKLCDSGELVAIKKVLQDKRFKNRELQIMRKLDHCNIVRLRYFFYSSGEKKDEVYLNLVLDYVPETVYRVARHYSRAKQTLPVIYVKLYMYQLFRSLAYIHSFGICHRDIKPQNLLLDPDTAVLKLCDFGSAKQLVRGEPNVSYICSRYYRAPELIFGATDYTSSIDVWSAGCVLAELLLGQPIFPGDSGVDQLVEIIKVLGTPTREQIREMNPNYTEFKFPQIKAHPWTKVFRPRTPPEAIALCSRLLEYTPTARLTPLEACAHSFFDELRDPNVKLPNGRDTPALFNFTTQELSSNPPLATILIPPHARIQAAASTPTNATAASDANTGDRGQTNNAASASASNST

[21] = target: Mitogen-activated protein kinase 8 (Homo sapiens) (UniProt P45983); assay: Inhibition of human JNK1alpha1 at 10 uM relative to control
Sequence of Mitogen-activated protein kinase 8 (Homo sapiens) (P45983 whole entry): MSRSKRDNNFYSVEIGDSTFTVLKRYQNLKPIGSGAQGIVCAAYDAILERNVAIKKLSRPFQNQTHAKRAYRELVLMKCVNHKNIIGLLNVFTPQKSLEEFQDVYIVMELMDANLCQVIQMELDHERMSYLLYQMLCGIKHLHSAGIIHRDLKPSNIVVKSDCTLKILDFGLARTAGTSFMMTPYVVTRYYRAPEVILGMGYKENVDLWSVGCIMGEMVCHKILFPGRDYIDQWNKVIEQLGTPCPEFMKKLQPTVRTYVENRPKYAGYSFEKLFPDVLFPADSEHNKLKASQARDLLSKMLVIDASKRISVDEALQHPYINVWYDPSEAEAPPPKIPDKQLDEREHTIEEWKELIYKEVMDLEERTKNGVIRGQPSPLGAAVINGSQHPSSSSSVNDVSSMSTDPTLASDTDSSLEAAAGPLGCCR

[22] = target: Glycogen synthase kinase-3 alpha (Homo sapiens) (UniProt P49840); assay: Inhibition of human GSK3alpha at 10 uM relative to control
[23] = target: Casein kinase II (Homo sapiens) (UniProt P67870+P68400+P19784); assay: Inhibition of human CK2 at 10 uM relative to control; type: protein-complex assay
[24] = target: Serine/threonine-protein kinase Chk1 (Homo sapiens) (UniProt O14757); assay: Inhibition of human CHK1 at 10 uM relative to control
[25] = target: CDK2/Cyclin A2 (Homo sapiens) (UniProt P24941+P20248); assay: Inhibition of human CDK2/cyclinA at 10 uM relative to control; type: protein-complex assay
[26] = target: Cyclin-dependent kinase 5/CDK5 activator 1 (Homo sapiens) (UniProt Q00535+Q15078); assay: Inhibition of human CDK5/p25 at 10 uM relative to control; type: protein-complex assay
[27] = target: 5'-AMP-activated protein kinase catalytic subunit alpha-1 (Homo sapiens) (UniProt Q13131); assay: Inhibition of human AMPKalpha1 at 10 uM relative to control
[28] = Solubility of the compound in water; type: physicochemical
[29] = Ratio of drug level from brain to plasma in ICR mouse at 30 mg/kg, iv measured at 0.75 hrs; type: ADME, organism-based; design: dose 30 mg/kg, route intravenous; details: read-out: BPR
Summary of the method: (§1)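 ICR mice, n = 3, given a single iv dose of 30 mg/kg. Plasma (ng/ml) and brain (ng/g) concentrations measured by LC/MS/MS at 0.25 and 0.75 h. Brain/plasma ratio taken from these paired values.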

[30] = Ratio of drug level from brain to plasma in ICR mouse at 30 mg/kg, iv measured at 0.25 hrs; type: ADME, organism-based; design: dose 30 mg/kg, route intravenous; details: read-out: BPR; summary of the method: as §1
[31] = Drug uptake in ICR mouse brain at 30 mg/kg, iv measured at 0.75 hrs by LC/MS/MS analysis; type: ADME, organism-based; design: dose 30 mg/kg, route intravenous; details: read-out: Drug uptake; summary of the method: as §1
[32] = Drug uptake in ICR mouse brain at 30 mg/kg, iv measured at 0.25 hrs by LC/MS/MS analysis; type: ADME, organism-based; design: dose 30 mg/kg, route intravenous; details: read-out: Drug uptake; summary of the method: as §1
[33] = Plasma concentration in ICR mouse at 30 mg/kg, iv measured at 0.25 hrs by LC/MS/MS analysis; type: ADME, organism-based; design: dose 30 mg/kg, route intravenous; summary of the method: as §1
[34] = Plasma concentration in ICR mouse at 30 mg/kg, iv measured at 0.75 hrs by LC/MS/MS analysis; type: ADME, organism-based; design: dose 30 mg/kg, route intravenous; summary of the method: as §1
[35] = Oral bioavailability in rat at 5 mg/kg by LC/MS/MS analysis; type: ADME, organism-based; details: in vivo
Summary of the method: (§2)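 Rat PK, n = 3 animals; iv dose 3 mg/kg, oral dose 5 mg/kg. Plasma levels quantified by LC/MS/MS after dosing. Derived parameters: AUC0–inf, clearance, elimination half-life and oral bioavailability (F).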

[36] = Elimination half life in rat at 3 mg/kg, iv by LC/MS/MS analysis; type: ADME, organism-based; design: dose 3 mg/kg, route intravenous; details: in vivo, read-out: beta t1/2 (converted); summary of the method: as §2
[37] = Elimination half life in rat at 5 mg/kg, po by LC/MS/MS analysis; type: ADME, organism-based; design: dose 5 mg/kg, route oral; details: in vivo, read-out: beta t1/2 (converted); summary of the method: as §2
[38] = AUC (0 to infinity) in rat at 5 mg/kg, po by LC/MS/MS analysis; type: ADME, organism-based; design: time infinity, dose 5 mg/kg, route oral; details: plasma
Summary of the method: (§3)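 Rat pharmacokinetics with n = 3 per group. Compound given iv at 3 mg/kg or po at 5 mg/kg. Concentrations were measured by LC/MS/MS after administration. AUC0–inf is the area under the concentration–time curve. Clearance, elimination half-life and bioavailability were derived in the same study.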

[39] = Clearance in rat at 3 mg/kg, iv by LC/MS/MS analysis; type: ADME, organism-based; design: dose 3 mg/kg, route intravenous; details: in vivo; summary of the method: as §2
[40] = AUC (0 to infinity) in rat at 3 mg/kg, iv by LC/MS/MS analysis; type: ADME, organism-based; design: time infinity, dose 3 mg/kg, route intravenous; details: plasma; summary of the method: as §3
[41] = target: 3-phosphoinositide-dependent protein kinase 1 (Homo sapiens) (UniProt O15530); assay: Inhibition of human PDK1 at 10 uM relative to control

Structure (SMILES): COc1ccc(CCC(=O)Nc2cccn3c(=O)[nH]nc23)cc1
- IC50 [1]: > 50000 nM

Structure (SMILES): Cl.Nc1cc(CCCNc2cc(Cl)cn3c(=O)[nH]nc23)ccn1
- EC50 [2]: 2360 nM
- IC50 [1]: 249 nM

Structure (SMILES): Cl.O=c1[nH]nc2c(NCCCc3ccnc(Cl)c3)cc(Cl)cn12
- EC50 [2]: 2630 nM
- IC50 [1]: 199 nM

Structure (SMILES): Cc1cc(NCCCN2CCNCC2)c2n[nH]c(=O)n2c1.Cl
- IC50 [1]: > 50000 nM

Structure (SMILES): Cl.O=c1[nH]nc2c(NCCCc3cccc(OCCN4CCOCC4)c3)cc(Cl)cn12
- EC50 [2]: 3840 nM
- IC50 [1]: 247 nM

Structure (SMILES): COc1ccc(OCCn2nc3c(N)cccn3c2=O)cc1
- IC50 [1]: > 50000 nM

Structure (SMILES): Cc1cc(CCCNc2cc(Cl)cn3c(=O)[nH]nc23)ccn1.Cl
- EC50 [2]: 7030 nM
- IC50 [1]: 818 nM

Structure (SMILES): Cc1cc(N(C)CCCc2ccccn2)c2n[nH]c(=O)n2c1.Cl
- IC50 [1]: 50000 nM

Structure (SMILES): COc1ccc(OCCNc2cc(C)cn3c(=O)[nH]nc23)cc1
- IC50 [1]: 7010 nM

Structure (SMILES): COc1cccc(CCCNc2cc(Cl)cn3c(=O)[nH]nc23)c1
- EC50 [2]: 2710 nM
- IC50 [1]: 190 nM

Structure (SMILES): Nc1cccn2c(=O)[nH]nc12
- IC50 [1]: > 50000 nM

Structure (SMILES): Cc1cc(NCCCc2ccncc2)c2n[nH]c(=O)n2c1.Cl
- EC50 [2]: 6230 nM
- IC50 [1]: 607 nM

Structure (SMILES): Cl.O=c1[nH]nc2c(NCCCc3ccncc3)cc(Cl)cn12
- inhibition [3]: 2%
- inhibition [4]: 22%
- inhibition [5]: 5%
- inhibition [6]: 1%
- inhibition [7]: -1%
- inhibition [8]: 34%
- inhibition [9]: 27%
- inhibition [10]: 14%
- inhibition [11]: 18%
- inhibition [12]: 12%
- inhibition [13]: 25%
- inhibition (Homo sapiens): 0%
- inhibition [14]: 14%
- inhibition [15]: 9%
- inhibition [16]: 19%
- inhibition [17]: 9%
- inhibition [18]: 15%
- inhibition [19]: 19%
- inhibition [20]: 90%
- inhibition [21]: 9%
- inhibition [22]: 99%
- inhibition [23]: 5%
- inhibition [24]: 21%
- inhibition [25]: 54%
- inhibition [26]: 53%
- inhibition [27]: -1%
- solubility [28]: > 10000 µg/mL
- Kp at 0.75 h [29]: 0.1
- Kp at 0.25 h [30]: 0.34
- concentration at 0.75 h [31]: 107 ng/g
- concentration at 0.25 h [32]: 214 ng/g
- concentration at 0.25 h [33]: 634 ng/mL
- concentration at 0.75 h [34]: 1050 ng/mL
- bioavailability [35]: 83%
- half-life [36]: 24 min
- half-life [37]: 72 min
- AUC(0-inf) [38]: 3460 ng·h/mL
- clearance [39]: 20 mL/min/kg
- AUC(0-inf) [40]: 2490 ng·h/mL
- EC50 [2]: 1780 nM
- IC50 [1]: 111 nM
- inhibition [41]: 10%

Structure (SMILES): Cc1cc(NCCCc2ccc(C)nc2)c2n[nH]c(=O)n2c1.Cl
- EC50 [2]: 1250 nM
- IC50 [1]: 309 nM

Structure (SMILES): Cc1cc(NCCCc2cccnc2)c2n[nH]c(=O)n2c1.Cl
- EC50 [2]: 5440 nM
- IC50 [1]: 354 nM

Structure (SMILES): Cc1cc(NCCCc2ccnc(Cl)c2)c2n[nH]c(=O)n2c1.Cl
- EC50 [2]: 12100 nM
- IC50 [1]: 774 nM

Structure (SMILES): Cc1cc(NCCCn2ccnc2)c2n[nH]c(=O)n2c1.Cl
- EC50 [2]: 13300 nM
- IC50 [1]: 1360 nM

Structure (SMILES): COc1cc(CCCNc2cc(C)cn3c(=O)[nH]nc23)ccn1.Cl
- EC50 [2]: 9110 nM
- IC50 [1]: 641 nM

Structure (SMILES): Cc1cc(NCCCc2ccc(N)cc2)c2n[nH]c(=O)n2c1.Cl
- EC50 [2]: 18400 nM
- IC50 [1]: 1010 nM

Structure (SMILES): Cl.O=c1[nH]nc2c(NCCCc3cccnc3)cc(Cl)cn12
- EC50 [2]: 1680 nM
- IC50 [1]: 520 nM

Structure (SMILES): COc1ccc(OCCNc2cccn3c(=O)[nH]nc23)cc1
- IC50 [1]: 13000 nM

Structure (SMILES): Cc1ccc(CCCNc2cc(Cl)cn3c(=O)[nH]nc23)cn1.Cl
- EC50 [2]: 2740 nM
- IC50 [1]: 342 nM

Structure (SMILES): Cc1cc(NCCCc2ccccn2)c2n[nH]c(=O)n2c1.Cl
- EC50 [2]: 21100 nM
- IC50 [1]: 1200 nM
